Assay outcomes from PubChem BioAssay.
This is a sample that favours compounds with a hit; in the whole collection about 4.2% have one here.
OX1R antag-1: OX1R (HCRTR1) antagonists, primary screen, fluorescence, CHO/OX1R cells, Fluo-8 calcium, orexin A. Orexin/Hypocretin receptor type 1 (Homo sapiens), O43613. Fluo-8 calcium fluorescence. inhibition, % at 5 µM. 0.43% of 330,000 active;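 active means inhibition above its plate's threshold, mean inhibition of all tested compounds on the plate plus 3 SD, cut at about 37% in these data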
Target sequence (O43613 whole entry, looked up): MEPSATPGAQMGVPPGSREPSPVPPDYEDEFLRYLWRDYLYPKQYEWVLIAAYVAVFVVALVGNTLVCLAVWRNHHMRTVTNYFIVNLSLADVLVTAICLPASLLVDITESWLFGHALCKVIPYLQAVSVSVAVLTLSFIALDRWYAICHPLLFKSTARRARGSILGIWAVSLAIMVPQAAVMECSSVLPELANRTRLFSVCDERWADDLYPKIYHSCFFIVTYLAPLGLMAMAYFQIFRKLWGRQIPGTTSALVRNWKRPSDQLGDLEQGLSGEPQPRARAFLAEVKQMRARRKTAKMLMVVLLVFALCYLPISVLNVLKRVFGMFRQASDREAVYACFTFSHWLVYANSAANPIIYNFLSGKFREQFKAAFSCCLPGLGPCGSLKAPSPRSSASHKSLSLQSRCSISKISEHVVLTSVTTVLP
GalR3 antagonist: GalR3 antagonists in HEK293 cells, primary screen, cell-based, fluorescence readout; Galanin receptor type 3 (Homo sapiens), O60755; HEK293 GalR3-CNG cAMP membrane potential fluorescence; galR3 body fused to GalR1 C-terminus; inhibition, % at 3 µM; 0.44% of 360,000 active;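 active means inhibition above the screen-wide average plus 3 SD, cut at about 13% in these data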;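 further: forskolin and galanin both at EC90 stimulate the cells; cAMP rise reported by CNG channel membrane potential dye signal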
Target sequence (O60755 1-299 limits assumed): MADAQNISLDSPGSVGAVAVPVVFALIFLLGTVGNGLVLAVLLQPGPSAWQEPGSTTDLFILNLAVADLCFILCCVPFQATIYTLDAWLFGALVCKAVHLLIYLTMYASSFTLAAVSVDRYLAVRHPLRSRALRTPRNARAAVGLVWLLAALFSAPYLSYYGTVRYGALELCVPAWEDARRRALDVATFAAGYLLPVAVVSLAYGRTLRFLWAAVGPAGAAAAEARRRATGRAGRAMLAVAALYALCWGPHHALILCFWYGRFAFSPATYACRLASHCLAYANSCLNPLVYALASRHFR
OX1R antag-2: antagonists of human orexin 1 receptor (OX1R); Orexin/Hypocretin receptor type 1 (Homo sapiens), O43613; OX1R-expressing cells, FRET antagonist read-out; inhibition, % at 6.6 µM; 1.8% of 330,000 active; in the data active means inhibition mostly above about 38%, no sharp cut-off; inactive means mostly below about 40%
CHO parental Ca: ATP-evoked calcium signal inhibitors, parental CHO, primary screen, counter-screen for OX1R antagonist project, cell-based, fluorescence, Fluo-8 calcium dye; parental CHO-K1, ATP-induced calcium, Fluo-8 fluorescence; inhibition, % at 5.6 µM; 0.63% of 330,000 active;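 active means inhibition above that plate's mean sample inhibition plus 3 SD, cut at about 26% in these data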
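Material: Parental CHO cells | Reagent: ATP | Compound dosing: Single nominal dose of 5.6 µM per compound | Detection: Intracellular calcium via Fluo-8 no-wash fluorescent dye | Read-out: % inhibition of ATP-induced calcium mobilization | Benchmarks: Low control ATP plus DMSO, high control DMSO only | Replicates: Singlicate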
TAAR1 ag: human TAAR1 agonists, primary screen, Fluo-8 calcium fluorescence, CHO RD-HGA16 cells. Trace amine-associated receptor 1 (Homo sapiens), Q96RJ0. vehicle wells 0%, saturating PEA agonist 100%. activation, % at 3 µM. 0.99% of 360,000 active;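 active means activation above the mean activation of all test compounds in the run plus 3 SD, cut at about 38% in these data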
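Test system: RD-HGA16 (CHO) cells co-expressing Gα16 and hTAAR1 | Doses: Single dose, 3 µM | Schedule: 17-24 h seeding, 75 min 37 °C dye, 30 min RT | Evaluation: % activation from peak over basal fluorescence ratio, DMSO-to-PEA scaled | Technique: Kinetic Fluo-8 calcium fluorescence | Benchmarks: Low control DMSO, high control PEA (EC100)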
TAAR1 antag: human TAAR1 antagonists, primary screen, Fluo-8 calcium fluorescence, CHO RD-HGA16 cells; Trace amine-associated receptor 1 (Homo sapiens), Q96RJ0; antagonist; inhibition, % at 3 µM; 1.5% of 360,000 active;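 active means inhibition above a per-plate cutoff, the mean inhibition of test compounds on that plate plus 3 SD, cut at about 49% in these data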
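test system = CHO RD-HGA16 cells bearing hTAAR1 | replication = singlicate | controls = DMSO-only wells and EC80 β-PEA-stimulated wells | reagent = EC80 β-phenethylamine stimulus | read-out basis = percent inhibition of PEA-evoked calcium signal, max/basal emission ratio | schedule = seeding 17-24 h prior, 75-min 37 °C, 30-min RT dye loading | signal = kinetic Fluo-8 calcium fluorescence measurement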
TAAR1 nonsel count: nonselective antagonists in TAAR1 counter-screen cells, counter-screen for hTAAR1 antagonist project, cell-based, fluorescence, calcium | 77% of 2,400 active | counterscreen cell line, antagonist mode | shares compounds with TAAR1 antag | inhibition, % at 3 µM | AID 651780, 2012; in the data active means inhibition above about 22%;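 further: CHO-Ga16 host cells stimulated with ATP at an EC80 level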
TAAR1 ant conf: human TAAR1 antagonists, retest of hits, confirmation, cell-based, fluorescence; shares compounds with TAAR1 antag; TAAR1-expressing cells, fluorescence antagonist read-out; inhibition, % at 3 µM; 40% of 2,400 active; AID 651785, 2012; in the data active means inhibition above about 49%;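 further: CHO-Ga16 host cells challenged with agonist PEA near its EC80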
Ga16 nonsel ag: calcium activation in Ga16-expressing cells, counter-screen for TAAR1 antagonist project, cell-based, fluorescence; shares compounds with TAAR1 antag; agonist counterscreen; activation, % at 3 µM; 18% of 2,400 active; in the data active means activation above about 12%
TAAR1 ag count: TAAR1 activation by candidate antagonists – cell-based, fluorescence, counter-screen for TAAR1 antagonist project | shares compounds with TAAR1 antag | activation, % at 3 µM | 2% of 2,400 active | hTAAR1 cell line, agonist mode; in the data active means activation above about 37%;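 further: CHO cells stably expressing TAAR1 with calcium dye readout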
GalR3 conf: GalR3 antagonist hit confirmation, cell-based, fluorescence, triplicate | shares compounds with GalR3 antagonist | 59% of 1,600 active | inhibition, % at 3 µM | AID 652245, 2013 | HEK293 GalR3 CNG cAMP biosensor, membrane potential fluorescence; galR3 fused to GalR1 carboxy tail; challenged with forskolin and galanin at EC90;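 active means inhibition above the primary screen's cutoff, the mean inhibition of all screened compounds plus 3 SD, cut at about 13% in these data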
CNG parental: nonspecific cAMP agonists in parental HEK-CNG cells, counter-screen for GalR3 antagonist project, cell-based, fluorescence, high throughput | shares compounds with GalR3 antagonist | activation, % at 3 µM | HEK293-CNG parental cells, cAMP membrane potential fluorescence; normalised: DMSO wells 0%, forskolin wells 100% | 10% of 1,600 active; in the data active means activation above about 1.3%
Each line names hits and unclear results; the compound was inactive in the other large screens (follow-up assays come after a bar, where shown).

O=C(Nc1nccs1)c1cc(-c2ccccc2)nc2ccccc12	TAAR1 antag 66.0 | TAAR1 nonsel count 28.3 | TAAR1 ant conf 54.3 | Ga16 nonsel ag inactive | TAAR1 ag count inactive
Cc1ccccc1N1CCN(C2CCCN(C(=O)c3cn4cccc(C)c4n3)C2)CC1 (stereo not drawn)	TAAR1 antag 57 (no result: OX1R antag-1, OX1R antag-2, CHO parental Ca) | TAAR1 nonsel count 30 | TAAR1 ant conf inactive | Ga16 nonsel ag inactive | TAAR1 ag count inactive
[N-]=C=C1C(=S)NC(=O)[C@H]([n+]2ccccc2)[C@H]1c1ccc(Cl)cc1	none
CC(C)(C)c1nnc(N/N=C/c2ccccc2O)n(N)c1=O	TAAR1 antag 59 | TAAR1 nonsel count 42 | TAAR1 ant conf 64 | Ga16 nonsel ag 19 | TAAR1 ag count inactive
CCN(c1ccccc1)S(=O)(=O)c1ccc(Cl)c(C(=O)OCC(=O)c2[nH]c(C)c(C(C)=O)c2C)c1	TAAR1 antag 63.5 | TAAR1 nonsel count inactive | TAAR1 ant conf inactive | Ga16 nonsel ag inactive | TAAR1 ag count inactive
Cc1ccccc1N1CCN(C2CCCN(C(=O)c3ccccn3)C2)CC1 (stereo not drawn)	none
O=[N+]([O-])c1ccc(-c2ccc(S(=O)(=O)N3CCOCC3)cc2)cc1	none
CC(=O)c1ccc(N2CCN(C(=O)CCCc3nc4ccccc4s3)CC2)cc1	TAAR1 antag 60 | TAAR1 nonsel count 34 | TAAR1 ant conf inactive | Ga16 nonsel ag inactive | TAAR1 ag count inactive
COc1cccc(NC(=O)CN(C)C(=O)c2cc(-c3ccccc3)nc3ccc(C)cc23)c1	TAAR1 antag 74 (no result: OX1R antag-1, OX1R antag-2, CHO parental Ca) | TAAR1 nonsel count 40 | TAAR1 ant conf 61 | Ga16 nonsel ag inactive | TAAR1 ag count inactive
O=C(Nc1ccc(F)cc1)C1CCCN(S(=O)(=O)c2cccc3cccnc23)C1 (stereo not drawn)	none
O=C(Nc1nc(-c2ccccc2)cs1)c1ccccc1NS(=O)(=O)c1ccc(F)cc1	OX1R antag-1 64, GalR3 antagonist 17, OX1R antag-2 94, CHO parental Ca 57, TAAR1 antag 70 | TAAR1 nonsel count 58 | TAAR1 ant conf 68 | Ga16 nonsel ag inactive | TAAR1 ag count inactive | GalR3 conf 77 | CNG parental inactive
C/C(=N\NC(=O)c1ccc(-c2ccccc2)cc1)C1C(=O)c2ccccc2C1=O	none
O=C(CN1c2cccc3cccc(c23)S1(=O)=O)Nc1ccc(F)c(F)c1F	TAAR1 antag 103.5 | TAAR1 nonsel count inactive | TAAR1 ant conf inactive | Ga16 nonsel ag inactive | TAAR1 ag count inactive
COC(=O)C1=C(C)N(Cc2ccc(C(F)(F)F)cc2)C(=NCc2ccccc2)NC1c1ccc(C(F)(F)F)cc1 (stereo not drawn)	TAAR1 antag 55 (no result: OX1R antag-1, OX1R antag-2, CHO parental Ca) | TAAR1 nonsel count 41 | TAAR1 ant conf inactive | Ga16 nonsel ag 21 | TAAR1 ag count 44
CN(C(=O)c1ccc2c(c1)SC1=NS(=O)(=O)CCN12)C(c1ccccc1)c1ccccc1	GalR3 antagonist 31, TAAR1 antag 69 | TAAR1 nonsel count 31 | TAAR1 ant conf 53 | Ga16 nonsel ag inactive | TAAR1 ag count inactive | GalR3 conf 30 | CNG parental inactive
CCOC(=O)c1c(C)[nH]c(C(=O)COC(=O)CNS(=O)(=O)c2ccc(C)cc2)c1C	TAAR1 antag 75 | TAAR1 nonsel count 39 | TAAR1 ant conf 52 | Ga16 nonsel ag inactive | TAAR1 ag count inactive
CCN(C(=O)COC(=O)c1ccc(SC)cc1OC)C1CCS(=O)(=O)C1 (stereo not drawn)	none
O=C(NC(=S)Nn1cnc2c(cnn2-c2ccccc2)c1=O)c1ccc(Cl)cc1	none
N#Cc1c(N)n(Cc2ccccc2)c(=O)c2cc([N+](=O)[O-])ccc12	none
O=C1OC[C@H]2CCCN2C(=O)[C@@H](CC(=O)N(CCO)Cc2ccccc2)C/C=C\C[C@@H]1Cc1ccc(F)cc1	TAAR1 antag 56.5 | TAAR1 nonsel count 25.2 | TAAR1 ant conf inactive | Ga16 nonsel ag inactive | TAAR1 ag count inactive
CC(C)NC(=O)COC(=O)c1ccc(O)cc1	none
COc1ccc(S(=O)(=O)N(Cc2cccnc2)Cc2cc3ccccc3[nH]c2=O)cc1	TAAR1 antag 51 | TAAR1 nonsel count inactive | TAAR1 ant conf inactive | Ga16 nonsel ag inactive | TAAR1 ag count inactive
CN1/C(=C\C(=O)COC(=O)c2ccccc2O)C(C)(C)c2ccccc21	none
COc1cc(OC)c(-c2nnc3n(CCc4ccccc4)c(=O)c4ccccc4n23)cc1OC	TAAR1 antag 68 | TAAR1 nonsel count 26 | TAAR1 ant conf inactive | Ga16 nonsel ag inactive | TAAR1 ag count inactive
Cc1nnc(SCC(=O)Nc2sc3c(c2C#N)CCCC3)[nH]c1=O	none
Cc1nn(CCc2nn[nH]n2)c2nc(-c3ccc(C4CCCCC4)cc3)cc(C(F)(F)F)c12	CHO parental Ca 54.8, TAAR1 antag 79.7 | TAAR1 nonsel count 89.3 | TAAR1 ant conf 68.5 | Ga16 nonsel ag inactive | TAAR1 ag count inactive
COc1ccc(OC)c(-c2nn(-c3ccccc3)cc2C(=O)N2CCc3ccccc3C2)c1	none
